Measured values as given in ChEMBL document CHEMBL5136969, “A niclosamide-tobramycin hybrid adjuvant potentiates cefiderocol against P. aeruginosa” (2021).
The source made the active and inactive calls.

Tests used:
[1] = tested on: Pseudomonas aeruginosa; experiment: Potentiation of moxifloxacin-induced antibiotic activity against Pseudomonas aeruginosa PAO1 assessed as MIC fold reduction at 8 ug/ml after 18 hrs by microbroth dilution method; type: functional; conditions: dose 8 µg/ml
[2] = tested on: Acinetobacter baumannii; experiment: Potentiation of colistin-induced antibiotic activity against Acinetobacter baumannii ATCC 17978 assessed as MIC fold reduction at 8 ug/ml after 18 hrs by microbroth dilution method; type: functional; conditions: dose 8 µg/ml
In short: (§1)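 Adjuvant held at a fixed 8 μg/mL while the antibiotic was 2-fold serially diluted in Mueller-Hinton broth (MHB), per CLSI microbroth dilution. Overnight cultures were adjusted in saline to 0.5 McFarland, then diluted 1:50 in MHB to about 5 × 10^5 CFU/mL final, and incubated 18 h at 37 °C. MIC was the lowest concentration with no visible turbidity, confirmed at 590 nm. Fold potentiation = MIC alone / MIC with adjuvant.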

[3] = tested on: Escherichia coli; experiment: Potentiation of novobiocin-induced antibiotic activity against Escherichia coli ATCC 25922 assessed as MIC fold reduction at 8 ug/ml after 18 hrs by microbroth dilution method; type: functional; conditions: dose 8 µg/ml
[4] = tested on: Acinetobacter baumannii; experiment: Potentiation of pleuromutilin-induced antibiotic activity against Acinetobacter baumannii ATCC 17978 assessed as MIC fold reduction at 8 ug/ml after 18 hrs by microbroth dilution method; type: functional; conditions: dose 8 µg/ml
[5] = tested on: Pseudomonas aeruginosa; experiment: Potentiation of sulfamethoxazole-induced antibiotic activity against Pseudomonas aeruginosa PAO1 assessed as MIC fold reduction at 8 ug/ml after 18 hrs by microbroth dilution method; type: functional; conditions: dose 8 µg/ml
[6] = tested on: Staphylococcus aureus; experiment: Antibacterial activity against methicillin-resistant Staphylococcus aureus ATCC 33592 assessed as reduction in bacterial growth after 18 hrs by microbroth dilution method; type: functional
In short: (§2)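 Broth microdilution per CLSI in Mueller-Hinton broth (MHB). Overnight cultures were adjusted to 0.5 McFarland in saline, diluted 1:50 in MHB, and added at about 5 × 10^5 CFU/mL final to equal volumes of 2-fold serial dilutions of agent. Incubation was 18 h at 37 °C. MIC was the lowest concentration with no visible turbidity, confirmed by absorbance at 590 nm.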

[7] = tested on: Enterococcus faecium; experiment: Antibacterial activity against Enterococcus faecium ATCC 27270 assessed as reduction in bacterial growth after 18 hrs by microbroth dilution method; type: functional
In short: (§3)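 CLSI microbroth dilution in MHB. Overnight cultures were adjusted to 0.5 McFarland in saline, diluted 1:50, and inoculated at about 5 × 10^5 CFU/mL. Agents were 2-fold serially diluted and incubated 18 h at 37 °C. MIC is the lowest concentration without visible turbidity, confirmed by absorbance at 590 nm. Medium with and without cells served as controls.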

[8] = tested on: Pseudomonas aeruginosa; experiment: Potentiation of ceftazidime-induced antibiotic activity against […] Pseudomonas aeruginosa PAO1 assessed as MIC fold reduction at 8 ug/ml after 18 hrs by microbroth dilution method; type: functional, organism-based; conditions: dose 8.0 µg/ml; in short: as §1
[9] = tested on: Pseudomonas aeruginosa; experiment: Potentiation of cefiderocol-induced antibiotic activity against MDR clinical isolate Pseudomonas aeruginosa PA264 assessed as MIC fold reduction at 8 ug/ml after 18 hrs by microbroth dilution method; type: functional, organism-based; conditions: dose 8.0 µg/ml
In short: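 Initial screen in MHB using a fixed 8 μg mL−1 of adjuvant combined with each antibiotic under 2-fold dilution. Broth microdilution used about 5 × 10^5 CFU/mL at 37 °C for 18 h, with visible turbidity read and confirmed at 590 nm. Fold-potentiation = antibiotic MIC alone ÷ antibiotic MIC with adjuvant.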

[10] = tested on: Pseudomonas aeruginosa; experiment: Antibacterial activity against MDR clinical isolate Pseudomonas aeruginosa PA260 assessed as reduction in bacterial growth after 18 hrs by microbroth dilution method; type: functional
In short: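 CLSI broth microdilution. Overnight cultures were adjusted in saline to 0.5 McFarland, diluted 1:50 in Mueller-Hinton broth (MHB), and inoculated at about 5 × 10^5 CFU/mL. Agents were 2-fold serially diluted in MHB, mixed 1:1 with inoculum, and held at 37 °C for 18 h. MIC was the lowest concentration with no visible turbidity, confirmed at 590 nm.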

[11] = tested on: Pseudomonas aeruginosa; experiment: Antibacterial activity against MDR clinical isolate Pseudomonas aeruginosa PA100036 assessed as reduction in bacterial growth after 18 hrs by microbroth dilution method; type: functional; in short: as §2
[12] = tested on: Pseudomonas aeruginosa; experiment: Antibacterial activity against MDR clinical isolate Pseudomonas aeruginosa PA262 assessed as reduction in bacterial growth after 18 hrs in presence of cefiderocol by microbroth dilution method; type: functional
In short: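 Checkerboard in MHB (iron-replete, not iron-depleted CAMHB). Cefiderocol was 2-fold serially diluted along one axis and the adjuvant along the other. Inoculum was 0.5 McFarland diluted 1:50, about 5 × 10^5 CFU/mL final. Incubation was 18 h at 37 °C, with turbidity read visually and confirmed at 590 nm. FIC was the MIC in combination over the MIC alone for each agent, and the FIC index was their sum. Cut-offs were ≤0.5 synergy, >0.5–4 additive, >4 antagonism.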

[13] = tested on: Pseudomonas aeruginosa; experiment: Antibacterial activity against MDR clinical isolate Pseudomonas aeruginosa PA88949 assessed as reduction in bacterial growth after 18 hrs in presence of cefiderocol by microbroth dilution method; type: functional
In short: (§4)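 Checkerboard in MHB. Cefiderocol was 2-fold serially diluted along one axis and the adjuvant along the other. Inoculum was prepared from 0.5 McFarland saline suspensions diluted 1:50 in MHB, giving about 5 × 10^5 CFU/mL final. Plates ran 18 h at 37 °C, with turbidity confirmed at 590 nm. FIC = combination MIC ÷ MIC alone for each agent, and FIC index = sum of both. Interpretation: ≤0.5 synergy, >0.5–4 additive, >4 antagonism.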

[14] = tested on: Acinetobacter baumannii; experiment: Antibacterial activity against Acinetobacter baumannii LAC-4 assessed as reduction in bacterial growth after 18 hrs by microbroth dilution method; type: functional; in short: as §3
[15] = tested on: Acinetobacter baumannii; experiment: Antibacterial activity against Acinetobacter baumannii LAC-4 assessed as reduction in bacterial growth after 18 hrs in presence of cefiderocol by microbroth dilution method; type: functional
In short: (§5)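 Checkerboard in Mueller-Hinton broth: cefiderocol 2-fold diluted on one axis, adjuvant 2-fold on the other. Overnight cultures were adjusted to 0.5 McFarland in saline, diluted 1:50 in MHB, and inoculated at about 5 × 10^5 CFU/mL. Incubation was 18 h at 37 °C. Turbidity was read visually and confirmed at 590 nm. FIC index = FIC of antibiotic + FIC of adjuvant; ≤0.5 synergy, >4 antagonism.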

[16] = tested on: Acinetobacter baumannii; experiment: Antibacterial activity against Acinetobacter baumannii AB92247 assessed as potentiation of cefiderocol antibacterial activity by measuring FIC after 18 hrs by microbroth dilution method; type: functional; in short: as §5
[17] = tested on: Acinetobacter baumannii; experiment: Antibacterial activity against Acinetobacter baumannii LAC-4 assessed as potentiation of cefiderocol antibacterial activity by measuring FIC after 18 hrs by microbroth dilution method; type: functional; in short: as §5
[18] = tested on: Enterobacter cloacae; experiment: Antibacterial activity against Enterobacter cloacae 121187 assessed as reduction in bacterial growth after 18 hrs in presence of cefiderocol by microbroth dilution method; type: functional; in short: as §5
[19] = tested on: Escherichia coli; experiment: Antibacterial activity against Escherichia coli 107115 assessed as potentiation of cefiderocol antibacterial activity by measuring FIC after 18 hrs by microbroth dilution method; type: functional; in short: as §5
[20] = tested on: Escherichia coli; experiment: Antibacterial activity against Escherichia coli 94474 assessed as potentiation of cefiderocol antibacterial activity by measuring FIC after 18 hrs by microbroth dilution method; type: functional; in short: as §5
[21] = tested on: Klebsiella pneumoniae; experiment: Antibacterial activity against Klebsiella pneumoniae KP113254 assessed as potentiation of cefiderocol antibacterial activity by measuring FIC after 18 hrs by microbroth dilution method; type: functional; in short: as §4
[22] = tested on: Enterobacter cloacae; experiment: Antibacterial activity against Enterobacter cloacae 121187 assessed as potentiation of cefiderocol antibacterial activity by measuring FIC after 18 hrs by microbroth dilution method; type: functional; in short: as §5

Question: What does the source list for `NC[C@H]1O[C@H](O[C@H]2[C@H](OCCCCc3cn(-c4ccc(NC(=O)c5cc(Cl)ccc5O)cc4)nn3)[C@@H](O[C@H]3O[C@H](CO)[C@@H](O)[C@H](N)[C@H]3O)[C@H](N)C[C@@H]2N)[C@H](N)C[C@@H]1O`?
Answer: fold change (FC) [1]: 4; fold change (FC) [2]: 4; fold change (FC) [3]: 4; fold change (FC) [4]: 4; fold change (FC) [5]: 4; MIC [6]: > 128 µg/mL; MIC [7]: > 128 µg/mL; Activity [8]: Active; Activity [9]: Active; MIC [10]: > 128 µg/mL; MIC [11]: > 128 µg/mL; MIC [12]: 1 µg/mL; MIC [13]: 0.25 µg/mL; MIC [14]: > 128 µg/mL; MIC [15]: 0.25 µg/mL; FIC [16]: 0.5; FIC [17]: 1; MIC [18]: 0.25 µg/mL; FIC [19]: 0.5; FIC [20]: 0.25; FIC [21]: 0.5; FIC [22]: 1
